The record followed here is ChEMBL document CHEMBL1145075, “A new class of diamine-based human histamine H3 receptor antagonists: 4-(aminoalkoxy)benzylamines” (J Med Chem, 2003).

Data set [1] has as its target T1, Histamine H3 receptor (Homo sapiens, UniProt Q9Y5N1). In words: In vitro binding affinity for human Histamine H3 receptor by displacing N-[3H]-methylhistamine in SK-N-MC cells was determined. The data set is classed as cell-based. In outline:
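Cloned human H3 receptor stably expressed in SK-N-MC cells; binding run per an earlier published procedure.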

In data set [2] the target is T1, Histamine H3 receptor. In words: Histamine-induced inhibition of forskolin- stimulated cAMP accumulation in SK-N-MC cells overexpressing the human Histamine H3 receptor. The data set is classed as functional, cell-based. The note with it: read-out: pA2 (converted). The method, boiled down:
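SK-N-MC sublines stably expressing human H3 receptor plus β-galactosidase reporter driven by multiple cAMP responsive elements. Compound added to media, forskolin (5 μM final) 5 min later, then 6 h at 37 °C. Cells PBS-washed, lysed, color developed with chlorophenol red β-D-galactopyranoside, absorbance 570 nm. pA2 from Schild regression of EC50 values.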
(In general: Changes in cAMP serve as a functional read-out for many G protein-coupled receptors.)

Data set [3] addresses Histamine H3 receptor (Rattus norvegicus, UniProt Q9QYN8). The data set is described as follows: In vitro binding affinity for rat Histamine H3 receptor by displacing N-[3H]-methylhistamine in rat cortex membranes was determined.
A short description of data set [4]: stabilit in human liver microsome expressed as Half life. The data set is classed as ADME. The conditions noted are these: liver microsomes. In outline: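 Stability in human liver microsomes measured by an outside contract laboratory; reported as half-life.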
Data set [5] can be described thus: Human plasma protein binding activity was determined. Format: ADME, cell-free. In outline:
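Human plasma protein binding measured by an outside contract laboratory.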

T1 sequence (Q9Y5N1 whole entry): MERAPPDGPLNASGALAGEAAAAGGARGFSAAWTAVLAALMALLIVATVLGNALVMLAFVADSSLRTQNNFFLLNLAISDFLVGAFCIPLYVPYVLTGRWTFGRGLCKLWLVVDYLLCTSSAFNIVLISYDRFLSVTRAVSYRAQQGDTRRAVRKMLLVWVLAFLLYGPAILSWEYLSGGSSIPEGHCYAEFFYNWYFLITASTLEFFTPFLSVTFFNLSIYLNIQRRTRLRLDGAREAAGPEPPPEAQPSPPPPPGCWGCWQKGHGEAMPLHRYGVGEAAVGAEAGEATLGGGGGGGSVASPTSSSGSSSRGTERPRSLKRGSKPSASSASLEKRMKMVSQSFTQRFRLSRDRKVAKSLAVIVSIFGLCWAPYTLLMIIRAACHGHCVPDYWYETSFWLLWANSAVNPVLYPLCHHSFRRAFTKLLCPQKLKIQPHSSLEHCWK
Histamine H3 receptor (Rattus norvegicus, UniProt Q9QYN8), sequence (Q9QYN8 whole entry): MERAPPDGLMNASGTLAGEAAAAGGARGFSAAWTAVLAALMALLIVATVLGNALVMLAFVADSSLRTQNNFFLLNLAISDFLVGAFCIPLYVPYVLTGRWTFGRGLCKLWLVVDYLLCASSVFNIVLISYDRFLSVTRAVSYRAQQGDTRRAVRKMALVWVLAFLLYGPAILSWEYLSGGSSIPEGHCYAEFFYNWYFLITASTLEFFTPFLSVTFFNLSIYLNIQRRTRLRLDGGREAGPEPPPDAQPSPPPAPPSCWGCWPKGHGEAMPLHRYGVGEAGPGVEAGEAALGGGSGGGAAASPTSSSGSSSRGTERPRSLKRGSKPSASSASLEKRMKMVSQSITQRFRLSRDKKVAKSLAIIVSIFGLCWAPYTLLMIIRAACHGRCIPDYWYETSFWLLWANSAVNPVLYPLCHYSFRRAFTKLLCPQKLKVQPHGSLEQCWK

`c1ccc2c(c1)CCC2NCc1ccc(OCCCN2CCCCC2)cc1` (stereo not given): affinity on Histamine H3 receptor [1] was put at a Ki of 0.832 nM.
Still for that read-out and setting: under `c1cc(OCCCC2CCCCC2)ccc1CN1CCCCC1` stands 631 nM; under `CN1CCN(Cc2ccc(OCCCN3CCCCC3)cc2)CC1`, 1.35 nM.
On to `c1cc(OCCN2CCCCC2)ccc1CN1CCCCC1`, for which the Kb on Histamine H3 receptor [2] is 8.91 nM. Moreover, the Ki at Histamine H3 receptor [1] is 8.91 nM.
`CCN(CC)CCOc1ccc(CN2CCCCC2)cc1` gave a Ki on Histamine H3 receptor [1] of 50.1 nM.
In the case of `OC1CCN(Cc2ccc(OCCCN3CCCCC3)cc2)CC1`, at Histamine H3 receptor [2], the Kb is 0.229 nM. At Histamine H3 receptor [1], this compound showed a Ki of 0.741 nM.
The corresponding values for `c1cc(OCCCN2CCCCC2)ccc1CNC1CCCCC1` are 0.195 nM and 0.513 nM.
`c1ccc2c(c1)CCN(Cc1ccc(OCCCN3CCCCC3)cc1)C2` had a Ki at Histamine H3 receptor [1] of 1.7 nM.
Consider `c1ccc(NCc2ccc(OCCCN3CCCCC3)cc2)cc1`, for which the Ki on Histamine H3 receptor [1] is 8.32 nM. Compared with the last compound, the Ki is about 4.9-fold higher.
For `CN(C)CCOc1ccc(CN2CCCCC2)cc1`, the Kb at Histamine H3 receptor [2] is 10.5 nM. This compound gave a Ki at Histamine H3 receptor [1] of 3.89 nM.
Turning to `c1cc(OCCCN2CCCCC2)ccc1CC1CCCCC1`, at Histamine H3 receptor [1], the affinity, expressed as Ki, was 50.1 nM.
As for `CN(C)Cc1ccc(OCCCN2CCCCC2)cc1`, the Ki at Histamine H3 receptor [1] is 0.933 nM. Against the preceding compound, the Ki is about 54-fold lower.
Consider `c1cc(OCCCN2CCCCC2)ccc1CN1CCOCC1`, for which the Kb on Histamine H3 receptor [2] was 0.537 nM. On Histamine H3 receptor [1], this compound gave a Ki of 0.871 nM.
`c1ccc(CC2CCN(Cc3ccc(OCCCN4CCCCC4)cc3)CC2)cc1` gave an inhibitory constant (Ki) on Histamine H3 receptor [1] of 1.51 nM.
On the same count and under the same terms, then `CCN(CC)CCCOc1ccc(CN2CCCCC2)cc1`, with 1.23 nM.
On the same count and under the same terms, then `c1cc(OCCCN2CCOCC2)ccc1CN1CCCCC1`, with 2.29 nM; and `NC(=O)C1CCN(Cc2ccc(OCCCN3CCCCC3)cc2)CC1`, with 0.955 nM.
As for `c1cc(OCCCN2CCCCC2)ccc1CN1CCCCC1` [JNJ-5207852], the Ki on Histamine H3 receptor [3] was 0.457 nM. In data set [4], this compound gave a half-life of over 24 h. The compound also came in with a Binding in data set [5] of 54%.

As a reminder, the Ki is a dissociation constant, usually derived from enzyme kinetics or from competition with a known ligand. Read a low Ki as higher affinity. As usually defined, the half-life is how long it takes for the measured level to halve. The low end stands for fast loss, the high end for slow loss.
